Values after ≈ are worked out from the molar mass of the structure shown.
Key:
[1] = Water solubility of compound by HPLC analysis; format: physicochemical
How it was run: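 Compound stocks at 5 mg/mL in DCM/MeOH were diluted in MeOH to 125–2000 µg/mL (500–5000 µg/mL for the salt form) and run on C18 HPLC with detection at 360 nm for calibration. A 10 µL injection of supersaturated aqueous solution, diluted if needed, was then analysed. Solubility was calculated from the linear regression.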

Homo sapiens [2] = organism: Homo sapiens; experiment: Selectivity index, ratio of IC50 for recombinant human CYP1A1 to IC50 for recombinant human CYP1B1
Cytochrome P450 1A1 = target: T1, Cytochrome P450 1A1 (Homo sapiens, UniProt P04798); experiment: Inhibition of recombinant human CYP1A1 using 7-ethoxyresorufin as substrate after 15 mins in presence of NADP+ by EROD assay; format: ADME
T1 sequence (P04798 whole entry): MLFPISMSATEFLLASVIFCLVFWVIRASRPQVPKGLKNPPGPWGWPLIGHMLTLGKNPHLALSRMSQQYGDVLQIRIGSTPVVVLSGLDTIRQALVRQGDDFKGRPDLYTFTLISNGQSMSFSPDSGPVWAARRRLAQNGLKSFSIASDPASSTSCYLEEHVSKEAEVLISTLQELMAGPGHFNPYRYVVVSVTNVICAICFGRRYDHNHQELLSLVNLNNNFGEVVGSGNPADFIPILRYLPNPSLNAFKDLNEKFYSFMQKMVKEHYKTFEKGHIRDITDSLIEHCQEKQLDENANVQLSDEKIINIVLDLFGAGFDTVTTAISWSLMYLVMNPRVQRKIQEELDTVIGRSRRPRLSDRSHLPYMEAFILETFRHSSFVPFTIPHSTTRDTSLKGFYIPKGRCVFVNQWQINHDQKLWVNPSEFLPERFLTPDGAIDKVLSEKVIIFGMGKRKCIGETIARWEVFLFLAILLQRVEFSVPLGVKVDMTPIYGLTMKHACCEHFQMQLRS
How it was run: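 Recombinant human CYP1 Supersomes co-expressing P450 reductase; 20 fmol CYP1B1, 10 fmol CYP1A1 or 60 fmol CYP1A2 per well. Incubated at 37 °C (1B1 35 min, 1A1 15 min, 1A2 50 min). Stopped with cold methanol; fluorescence read at 544/590 nm; triplicates.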

Homo sapiens [3] = organism: Homo sapiens; experiment: Selectivity index, ratio of IC50 for recombinant human CYP1A2 to IC50 for recombinant human CYP1B1
Cytochrome P450 1A2 = target: T2, Cytochrome P450 1A2 (Homo sapiens, UniProt P05177); experiment: Inhibition of recombinant human CYP1A2 using 7-ethoxyresorufin as substrate after 50 mins in presence of NADP+ by EROD assay; format: ADME
T2 sequence (P05177 whole entry): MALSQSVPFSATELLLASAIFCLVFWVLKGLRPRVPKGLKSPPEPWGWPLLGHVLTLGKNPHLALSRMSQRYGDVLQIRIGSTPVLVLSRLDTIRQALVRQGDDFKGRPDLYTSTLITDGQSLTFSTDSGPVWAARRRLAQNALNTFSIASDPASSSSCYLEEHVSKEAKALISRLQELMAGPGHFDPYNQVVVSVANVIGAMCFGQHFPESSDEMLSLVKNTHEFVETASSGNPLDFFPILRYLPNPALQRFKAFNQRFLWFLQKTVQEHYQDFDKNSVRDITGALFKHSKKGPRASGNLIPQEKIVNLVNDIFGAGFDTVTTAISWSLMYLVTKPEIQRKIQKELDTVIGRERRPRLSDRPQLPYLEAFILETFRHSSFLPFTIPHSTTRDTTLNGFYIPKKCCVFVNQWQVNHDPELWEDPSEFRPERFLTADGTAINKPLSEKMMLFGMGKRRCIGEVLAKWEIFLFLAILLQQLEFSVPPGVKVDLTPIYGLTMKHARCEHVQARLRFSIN
How it was run: (§1)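 Recombinant human CYP1 Supersomes co-expressing P450 reductase; 20 fmol CYP1B1, 10 fmol CYP1A1 or 60 fmol CYP1A2 per well. Incubated at 37 °C (1B1 35 min, 1A1 15 min, 1A2 50 min).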

Cytochrome P450 1B1 [4] = target: T3, Cytochrome P450 1B1 (Homo sapiens, UniProt Q16678); experiment: Potency index, ratio of IC50 of ANF to IC50 of compound for inhibition of human recombinant CYP1B1; settings: read-out: Ratio IC50
T3 sequence (Q16678 whole entry): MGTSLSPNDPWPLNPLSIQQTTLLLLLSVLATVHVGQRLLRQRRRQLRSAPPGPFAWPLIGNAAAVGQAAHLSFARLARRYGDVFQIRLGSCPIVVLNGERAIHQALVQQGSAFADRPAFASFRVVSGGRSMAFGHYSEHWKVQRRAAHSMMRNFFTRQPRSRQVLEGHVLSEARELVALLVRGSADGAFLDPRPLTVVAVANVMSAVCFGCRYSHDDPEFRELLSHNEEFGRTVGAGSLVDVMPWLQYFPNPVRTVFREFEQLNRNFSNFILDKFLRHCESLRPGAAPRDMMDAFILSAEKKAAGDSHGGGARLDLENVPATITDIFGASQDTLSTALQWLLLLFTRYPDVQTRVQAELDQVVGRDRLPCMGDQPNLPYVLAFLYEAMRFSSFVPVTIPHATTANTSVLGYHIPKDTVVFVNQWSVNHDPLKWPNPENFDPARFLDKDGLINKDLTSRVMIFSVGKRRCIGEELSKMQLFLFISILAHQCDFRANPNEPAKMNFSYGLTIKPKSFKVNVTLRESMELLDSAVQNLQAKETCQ

Cytochrome P450 1B1 [5] = target: T3, Cytochrome P450 1B1; experiment: Inhibition of recombinant human CYP1B1 using 7-ethoxyresorufin as substrate after 35 mins in presence of NADP+ by EROD assay; how it was run: as §1

Structure (SMILES) | solubility [1] [µg/mL] | Ratio IC50 (Homo sapiens [2]) | IC50 (Cytochrome P450 1A1) [nM] | Ratio IC50 (Homo sapiens [3]) | IC50 (Cytochrome P450 1A2) [nM] | IC50 (Cytochrome P450 1B1 [5]) [nM] | selectivity ratio (Cytochrome P450 1B1 [4])
O=c1cc(-c2ccccc2)oc2c1ccc1ccccc12 [ALPHA-NAPHTHOFLAVONE] | < 5 |  |  |  |  |  | 
COc1ccc(OC)c2c1c(OC)cc1c(=O)cc(-c3ccc(F)cn3)oc12 | < 5 | 240 | 16.8 | > 14300 | > 1000 | 0.07 | 84
COc1ccc(OC)c2c1c(OC)cc1c(=O)cc(-c3cc(Cl)ccn3)oc12 |  | 11.8 | 9.9 | > 1190 | > 1000 | 0.84 | 
COc1ccc(OC)c2c1c(OC)cc1c(=O)cc(-c3ccc4ccccc4n3)oc12 |  | 118 | 118 | > 1000 | > 1000 | 1 | 
COc1ccc(OC)c2c1c(OC)cc1c(=O)cc(-c3ccc4ncccc4c3)oc12 |  | 11.6 | 20.9 | > 556 | > 1000 | 1.8 | 

Further lines, with some results ahead:

solubility [1] [µg/mL] | Ratio IC50 (Homo sapiens [2]) | IC50 (Cytochrome P450 1A1) [nM] | Ratio IC50 (Homo sapiens [3]) | IC50 (Cytochrome P450 1A2) [nM] | IC50 (Cytochrome P450 1B1 [5]) [nM] | Structure (SMILES) | selectivity ratio (Cytochrome P450 1B1 [4])
311 (≈ 822 µM) | 31.4 | 30.8 | 110 | 108 | 0.98 | COc1ccc(OC)c2c1c(OC)cc1c(=O)cc(-c3ccc(N)nc3)oc12 | 
 | 18.1 | 17.7 | 144 | 141 | 0.98 | COc1ccc(OC)c2c1c(OC)cc1c(=O)cc(-c3cncc(F)c3)oc12 | 5
 | 5.3 | 6.9 | 124 | 161 | 1.3 | COc1ccc(OC)c2c1c(OC)cc1c(=O)cc(-c3cncc(C)c3)oc12 | 5
 | 7.3 | 8 | 674 | 742 | 1.1 | COc1ccc(OC)c2c1c(OC)cc1c(=O)cc(-c3cncc(Br)c3)oc12 | 5
 | 1.2 | 3.1 | 11.2 | 29.2 | 2.6 | COc1ccc(OC)c2c1c(OC)cc1c(=O)cc(-c3cscn3)oc12 | 
 | 33.7 | 40.4 | 166 | 200 | 1.2 | COc1ccc(OC)c2c1c(OC)cc1c(=O)cc(-c3ccncc3)oc12 | 
 | 62.9 | 126 | > 500 | > 1000 | 2 | COc1ccc(OC)c2c1c(OC)cc1c(=O)cc(-c3ccnnc3)oc12 | 

From ChEMBL document CHEMBL4732065 (Eur J Med Chem, 2021)
